Test results: ChEMBL document CHEMBL2034908, “Isoxazolo(aza)naphthoquinones: a new class of cytotoxic Hsp90 inhibitors” (Eur J Med Chem, 2012)
Activity calls are given as the source filed them. The calls are words filed in the database; no cut-off is given here.

How the values were obtained:
[1] = Cytotoxicity against human STO cells after 72 hrs; format: functional, cell-based
Method in brief: (§1)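 Compounds were dissolved fresh in DMSO and diluted in culture medium. Cells were exposed for 72 h at 37 °C in medium with 10% heat-inactivated FBS under 5% CO2. IC50 reported ± SD. STO cells were grown in 50/50 DMEM-Ham's F12 with 10% FBS and 2 mM L-Gln.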

[2] = Binding affinity to Hsp90 after 4 hrs by GM-FITC based fluorescence polarization assay
Method in brief: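 Commercial Hsp90 at 30 nM was mixed with GM-FITC tracer at 5 nM and serially diluted compound. Buffer: 20 mM HEPES(K) pH 7.3, 50 mM KCl, 5 mM MgCl2, 20 mM Na2MoO4, 0.01% NP40, with fresh 0.1 mg/ml bovine gamma globulin and 2 mM DTT. Shaken 4 h at 4 °C, then FP read in mP. IC50 is the concentration displacing 50% of tracer, from triplicate wells by nonlinear least-squares fit.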

NCI-H460 [3] = assay: Cytotoxicity against human NCI-H460 cells after 72 hrs; format: functional, cell-based; conditions: NCI-H460, 72 h; method in brief: as §1
A-431 [4] = assay: Cytotoxicity against human A431 cells after 72 hrs; format: functional, cell-based; conditions: A-431, 72 h
[5] = target: T1, Heat shock protein HSP90 (Homo sapiens) (UniProt P07900+P08238); assay: Inhibition of Hsp90 in human A431 cells assessed as down-regulation of Raf expression at 22 nM after 24 hrs by Western blotting analysis; format: cell-based; conditions: A-431
Method in brief: (§2)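 Cells were treated 24 h with drug freshly made in DMSO and diluted in medium with 10% FBS. Where a single level was used, it was 22 nM. Lysates: cells rinsed twice in ice-cold PBS with 0.1 mM orthovanadate, then lysed in hot sample buffer. Protein was quantified by BCA, run on SDS-PAGE and blotted to nitrocellulose. Detection used HRP secondary antibodies and chemiluminescence, with actin as loading control.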

[6] = target: T1, Heat shock protein HSP90 (Homo sapiens); assay: Inhibition of Hsp90 in human STO cells assessed as down-regulation of Raf expression at 22 nM after 24 hrs by Western blotting analysis; format: cell-based; method in brief: as §2
A-431 [7] = assay: Antitumor activity against human A431 cells xenografted in athymic nude Swiss mouse assessed as tumor growth inhibition at 10 mg/kg, po qd for 4 days per week for 3 weeks; format: functional; conditions: read-out: GI
Method in brief: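 Female athymic Swiss nude mice, 8–10 weeks old, bearing A431 squamous carcinoma xenografts. Drug dissolved in physiologic saline and given orally at 10 mg/kg, qdx4d/week for 3 weeks. Dosing started when tumours were just palpable. Tumour growth inhibition was assessed.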

[8] = target: T1, Heat shock protein HSP90 (Homo sapiens); assay: Inhibition of Hsp90 in human STO cells assessed as down-regulation of Cdk4 expression at 22 nM after 24 hrs by Western blotting analysis; format: cell-based; method in brief: as §2
[9] = target: T1, Heat shock protein HSP90 (Homo sapiens); assay: Inhibition of Hsp90 in human STO cells assessed as down-regulation of survivin expression at 22 nM after 24 hrs by Western blotting analysis; format: cell-based; method in brief: as §2
[10] = target: T1, Heat shock protein HSP90 (Homo sapiens); assay: Inhibition of Hsp90 in human A431 cells assessed as up-regulation of Hsp70 in human A431 cells after 24 hrs by Western blotting analysis; format: cell-based; conditions: A-431; method in brief: as §2
[11] = target: T1, Heat shock protein HSP90 (Homo sapiens); assay: Inhibition of Hsp90 in human A431 cells assessed as down-regulation of EGFR expression at 22 nM after 24 hrs by Western blotting analysis; format: cell-based; conditions: A-431; method in brief: as §2
[12] = target: T1, Heat shock protein HSP90 (Homo sapiens); assay: Inhibition of Hsp90 in human A431 cells assessed as down-regulation of survivin expression at 22 nM after 24 hrs by Western blotting analysis; format: cell-based; conditions: A-431; method in brief: as §2
[13] = target: T1, Heat shock protein HSP90 (Homo sapiens); assay: Inhibition of Hsp90 in human A431 cells assessed as down-regulation of Cdk4 expression at 22 nM after 24 hrs by Western blotting analysis; format: cell-based; conditions: A-431; method in brief: as §2
NCI-H460 [14] = assay: Cytotoxicity against human NCI-H460 cells at >1 uM after 72 hrs; format: functional
[15] = target: T1, Heat shock protein HSP90 (Homo sapiens); assay: Inhibition of Hsp90 in human A431 cells assessed as down-regulation of Akt expression after 24 hrs by Western blotting analysis; format: cell-based; conditions: A-431; method in brief: as §2
[16] = target: T1, Heat shock protein HSP90 (Homo sapiens); assay: Inhibition of Hsp90 in human A431 cells assessed as down-regulation of Cdk4 expression after 24 hrs by Western blotting analysis; format: cell-based; conditions: A-431; method in brief: as §2
[17] = target: T1, Heat shock protein HSP90 (Homo sapiens); assay: Inhibition of Hsp90 in human A431 cells assessed as down-regulation of EGFR expression after 24 hrs by Western blotting analysis; format: cell-based; conditions: A-431; method in brief: as §2
[18] = target: T1, Heat shock protein HSP90 (Homo sapiens); assay: Inhibition of Hsp90 in human A431 cells assessed as down-regulation of survivin expression after 24 hrs by Western blotting analysis; format: cell-based; conditions: A-431; method in brief: as §2

Row | IC50 [2] [nM] | pIC50 [2] | Compound | IC50 [1] [nM] | IC50 (NCI-H460 [3]) [nM] | IC50 (A-431 [4]) [nM] | further results
1 | 5840 |  | COc1ccc(-c2noc3c2C(=O)c2ccccc2C3=O)cc1 | 160 | 650 | 350 | 
2 | 34 | 7.47 | O=C1c2ccccc2C(=O)c2c(-c3cc[n+](Cc4ccccc4)cc3)noc21.[Br-] | 2.2 | 18 | 1.6 | inhibition [5]: Active; inhibition [6]: Active; inhibition in vivo at 10 mg/kg (A-431 [7]): 50%; inhibition [8]: Active; inhibition [9]: Active; inhibition [10]: Dose-dependent effect; inhibition [11]: Active; inhibition [12]: Active; inhibition [13]: Active
3 | 200000 | 3.7 | COc1ccccc1-c1noc2c1C(=O)c1ccccc1C2=O | 660 | 290 | 130 | 
4 | 680 | 6.17 | O=C1c2ccccc2C(=O)c2c(-c3cc[n+](Cc4cnccn4)cc3)noc21.[Br-] | 220 | 17 | 52 | 
5 | 200000 | 3.7 | O=C1c2ccccc2C(=O)c2c(-c3cccc[n+]3Cc3ccccc3)noc21.[Br-] | 2240 | > 1000 | 2240 | 
6 | > 100000 |  | O=C1c2ccccc2C(=O)c2c(-c3ccc(O)cc3)noc21 | 460 | 510 | 210 | 
7 | 340 | 6.47 | COc1cccc2c1C(=O)c1c(-c3cc[n+](Cc4ccccc4)cc3)noc1C2=O.[Br-] | 168 | 180 | 168 | 
8 | 200000 | 3.7 | O=C1c2ccccc2C(=O)c2c(-c3ccc(F)cc3)noc21 | 20 | 350 | 260 | 
9 | 4200 | 5.38 | O=C1c2ccccc2C(=O)c2c(-c3cc(Cl)c(O)cc3O)noc21 | 1000 | > 1000 | 23000 | 
10 | 540 | 6.27 | O=C1c2ccccc2C(=O)c2c(-c3cccnc3)noc21 | 40 | 62 | 43 | 
11 | 1100 |  | C=CCNC1=C2C[C@@H](C)C[C@H](OC)[C@H](O)[C@@H](C)/C=C(\C)[C@H](OC(N)=O)[C@@H](OC)/C=C\C=C(/C)C(=O)NC(=CC1=O)C2=O [TANESPIMYCIN] |  | 10 | 69 | 
12 | 1550 | 5.81 | O=C1c2ccccc2C(=O)c2c(-c3ccccc3O)noc21 | 3400 | > 1000 | 3400 | 
13 | > 100000 |  | CC(=O)Oc1c2ccccc2c(OC(C)=O)c2c(-c3ccc(F)cc3)noc12 | 670 | > 1000 | 690 | 
14 | 510 | 6.29 | O=C1c2ccccc2C(=O)c2c(-c3ccc[n+](Cc4cnccn4)c3)noc21.[Br-] | 110 | 46 | 42 | 
15 | 1200 | 5.92 | Cl.O=C1c2ccccc2C(=O)c2c(-c3ccc(OCCN4CCOCC4)cc3)noc21 | 1130 | 866 | 440 | 
16 | 1600 | 5.61 | COc1ccc(-c2noc3c2C(=O)c2cnccc2C3=O)cc1 | 92 | 446 | 98 | 
17 | > 100000 | 5.71 | O=C1c2ccccc2C(=O)c2c(-c3ccc4[nH]ccc4c3)noc21 | 320 | 300 | 320 | 
18 | 1940 |  | CC(=O)Oc1cccc2c1C(=O)c1c(-c3ccc(F)cc3)noc1C2=O | 1050 | 78 | 270 | 

Row | IC50 [2] [nM] | pIC50 [2] | Compound | IC50 [1] [nM] | IC50 (NCI-H460 [3]) [nM] | IC50 (A-431 [4]) [nM] | further results
19 | 98 | 7.01 | O=C1c2cccc(O)c2C(=O)c2c(-c3cc[n+](Cc4ccccc4)cc3)noc21.[Br-] | 21600 | 880 | 21600 | 
20 | > 100000 |  | O=C1c2ccccc2C(=O)c2c(/C=C/c3ccccc3)noc21 | 120 | > 1000 | 320 | Activity (NCI-H460 [14]): 40%
21 | 390 | 6.41 | O=C1c2ccccc2C(=O)c2c(-c3ccncc3)noc21 | 11 | 140 | 56 | 
22 | 290 | 6.54 | O=C1c2cccc(O)c2C(=O)c2c(-c3ccc(F)cc3)noc21 | 610 | 124 | 290 | 
23 | 7850 | 5.11 | O=C1c2ccccc2C(=O)c2c(-c3ccccc3)noc21 | 20 | 120 | 120 | 
24 | > 100000 |  | COc1ccc(-c2noc3c(OC(C)=O)c4ccccc4c(OC(C)=O)c23)cc1 | 1000 | > 1000 | 1300 | Activity (NCI-H460 [14]): 39%
25 | 31 | 7.51 | CC(=O)Oc1cccc2c1C(=O)c1c(-c3cc[n+](Cc4ccccc4)cc3)noc1C2=O.[Br-] | 3960 | > 1000 | 3960 | Activity (NCI-H460 [14]): 32%
26 | 1900 | 5.72 | COc1cccc2c1C(=O)c1c(-c3ccncc3)noc1C2=O | 261 | 880 | 330 | 
27 | > 100000 |  | O=C1c2cccc(O)c2C(=O)c2c(-c3ccncc3)noc21 | 103 | 880 | 68 | 
28 | 630 | 6.2 | C[n+]1ccc(-c2noc3c2C(=O)c2ccccc2C3=O)cc1.[I-] | 1200 | 330 | 480 | 
29 | > 100000 |  | COc1cc(O)c(-c2noc3c2C(=O)c2ccccc2C3=O)cc1Cl | 300 | > 1000 | 2980 | 
30 | 84 | 7.08 | CC(=O)Oc1cccc2c1C(=O)c1c(-c3ccncc3)noc1C2=O | 150 | 150 | 60 | 
31 | 120 | 6.92 | O=C1c2ccncc2C(=O)c2c(-c3ccncc3)noc21 | 60 | 85 | 8.5 | 
32 | < 5 | 8.47 | Cl.O=C1c2ccncc2C(=O)c2c(-c3ccc(OCCN4CCOCC4)cc3)noc21 | 54 | 41 | 20 | inhibition [15]: Dose-dependent effect; inhibition [16]: Dose-dependent effect; inhibition [17]: Dose-dependent effect; inhibition [18]: Dose-dependent effect; inhibition [10]: Dose-dependent effect
33 | 770 | 6.11 | O=C1c2ccccc2C(=O)c2c(-c3ccc[n+](Cc4ccccc4)c3)noc21.[Br-] | 10 | 21 | 20 | 
34 | 5600 | 5.25 | O=C1c2ccncc2C(=O)c2c(-c3ccc(F)cc3)noc21 | 4 | 183 | 4 | 
35 | > 100000 |  | COc1cc(OC)c(-c2noc3c2C(=O)c2ccccc2C3=O)cc1Cl | 135 | 880 | 1400 | 
36 | 1060 | 5.97 | O=C1c2ccccc2C(=O)c2c(-c3ccccn3)noc21 | 20 | 1000 | 340 | 
